Consider 32 compounds from ChEMBL document CHEMBL1138544, “Solution-phase parallel synthesis and evaluation of anticonvulsant activity of N-substituted-3,4-dihydroisoquinoline-2(1H)-carboxamides” (2009).

Structures are written as SMILES.

The test system of assay [1] is Mus musculus. The experiment in a line: Anticonvulsant activity against audiogenic tonus seizures in ip dosed DBA/2 mouse epilepsy model administered 30 mins before auditory simulation. Format: functional. As to conditions: DBA/2, ip. Put shortly:
(§1)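 DBA/2 mice (sound-seizure susceptible), 8e12 g, 22e25 days old, either sex, groups of 10. Vehicle or each dose given 30 min before auditory stimulation. Latency to and incidence of each seizure phase scored. ED50 for each phase taken from dose-response curves fitted by the Litchfield and Wilcoxon method.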

Assay [2] has as its system Mus musculus. The experiment in a line: Anticonvulsant activity against audiogenic clonus seizures in ip dosed DBA/2 mouse epilepsy model administered 30 mins before auditory simulation. It counts as functional. The following applies: DBA/2, ip. In outline: as §1

Regarding `COc1cc2c(cc1OC)C(c1ccc(F)cc1)N(C(=O)NC(C)C)CC2` (centres undefined), the figures for the median effective dose (ED50) in the assay on Mus musculus [1] and with Mus musculus [2] were 17.3 mg/kg and above 35 mg/kg, respectively.

Consider `CCCCNC(=O)N1CCc2cc(OC)c(OC)cc2C1c1ccc(F)cc1` (centres undefined), for which the median effective dose (ED50) in the assay with Mus musculus [1] is 13.7 mg/kg; with Mus musculus [2], above 35 mg/kg.

For the compound `CCCNC(=O)N1CCc2cc(OC)c(OC)cc2C1c1ccc(F)cc1` (centres undefined), the ED50 was 26.9 mg/kg in the assay with Mus musculus [1] and above 35 mg/kg in the assay on Mus musculus [2].

Regarding `COc1cc2c(cc1OC)C(c1ccc(Br)cc1)N(C(=O)NC(C)C)CC2` (centres undefined), the ED50 is 23.6 mg/kg in the assay on Mus musculus [1] and above 35 mg/kg in the assay on Mus musculus [2].

Turning to `CCCNC(=O)N1CCc2cc(OC)c(OC)cc2C1c1ccc(Br)cc1` (centres undefined), the 50% effective dose (ED50) with Mus musculus [1] is 31.2 mg/kg; in the assay on Mus musculus [2], above 35 mg/kg.

Take `CCNC(=O)N1CCc2cc(OC)c(OC)cc2C1c1ccc(Cl)cc1` (centres undefined): the ED50 with Mus musculus [1] is 14.2 mg/kg; in the assay on Mus musculus [2], 30.4 mg/kg.

Regarding `COc1cc2c(cc1OC)C(c1ccccc1)N(C(=O)NC(C)C)CC2` (centres undefined), the ED50 in the assay on Mus musculus [1] and with Mus musculus [2] was above 35 mg/kg each time.

For the compound `COc1cc2c(cc1OC)C(c1ccc(Br)cc1)N(C(=O)NC1CCCC1)CC2` (centres undefined), the 50% effective dose (ED50) in the assay with Mus musculus [1] was 14.7 mg/kg; with Mus musculus [2] it was above 35 mg/kg.

Turning to `COc1cc2c(cc1OC)C(c1ccc(Br)cc1)N(C(=O)CN1CCCCC1)CC2` (centres undefined), the 50% effective dose (ED50) was 3.86 mg/kg in the assay with Mus musculus [1] and 5.99 mg/kg with Mus musculus [2].

In the case of `COc1cc2c(cc1OC)C(c1ccc(F)cc1)N(C(=O)NC1CCCC1)CC2` (centres undefined), the ED50 is 7.24 mg/kg in the assay with Mus musculus [1] and 27.7 mg/kg in the assay on Mus musculus [2].

Consider `CCCCNC(=O)N1CCc2cc(OC)c(OC)cc2C1c1ccccc1` (centres undefined), for which the median effective dose (ED50) with Mus musculus [1] is 11 mg/kg; with Mus musculus [2] it was 31.7 mg/kg.

On to `COc1cc2c(cc1OC)C(c1ccc(Cl)cc1)N(C(=O)NC(C)C)CC2` (centres undefined), for which the median effective dose (ED50) in the assay on Mus musculus [1] was 26.1 mg/kg; in the assay with Mus musculus [2], above 35 mg/kg.

In the case of `CCCC(CCC)C(=O)O` [VALPROIC ACID], the ED50 was 9.9 mg/kg with Mus musculus [1] and 20.3 mg/kg with Mus musculus [2].

With `CCCNC(=O)N1CCc2cc(OC)c(OC)cc2C1c1ccc(Cl)cc1` (centres undefined), the values for the 50% effective dose (ED50) in the assay on Mus musculus [1] and in the assay on Mus musculus [2] were 23.4 mg/kg and above 35 mg/kg, respectively.

Turning to `NCC1(CC(=O)O)CCCCC1` [GABAPENTIN], the results for the ED50 in the assay on Mus musculus [1] and with Mus musculus [2] were 21.5 mg/kg and above 35 mg/kg, respectively.

`COc1cc2c(cc1OC)C(c1ccc(F)cc1)N(C(=O)NC(C)(C)C)CC2` (centres undefined): the ED50 in the assay on Mus musculus [1] was 18.7 mg/kg; in the assay on Mus musculus [2] it was above 35 mg/kg.

As for `CCNC(=O)N1CCc2cc(OC)c(OC)cc2C1c1ccc(F)cc1` (centres undefined), the ED50 with Mus musculus [1] and in the assay with Mus musculus [2] was above 35 mg/kg throughout.

As to `CCCCNC(=O)N1CCc2cc(OC)c(OC)cc2C1c1ccc(Br)cc1` (centres undefined), the median effective dose (ED50) in the assay with Mus musculus [1] was 15.5 mg/kg; with Mus musculus [2], above 35 mg/kg.

Consider `COc1cc2c(cc1OC)C(c1ccccc1)N(C(=O)NC(C)(C)C)CC2` (centres undefined), for which the ED50 in the assay on Mus musculus [1] is 13.9 mg/kg; in the assay with Mus musculus [2], 27.5 mg/kg.

As to `COc1cc2c(cc1OC)C(c1ccc(Cl)cc1)N(C(C)=O)CC2` (centres undefined), the 50% effective dose (ED50) in the assay on Mus musculus [1] is 1.22 mg/kg; in the assay on Mus musculus [2], 2.25 mg/kg.

As for `COc1cc2c(cc1OC)C(c1ccccc1)N(C(=O)NC1CCCC1)CC2` (centres undefined), the results for the 50% effective dose (ED50) in the assay with Mus musculus [1] and in the assay on Mus musculus [2] were 15.1 mg/kg and above 35 mg/kg, respectively.

On to `COc1cc2c(cc1OC)C(c1ccc(Br)cc1)N(C(=O)NC(C)(C)C)CC2` (centres undefined), for which the values for the 50% effective dose (ED50) with Mus musculus [1] and in the assay on Mus musculus [2] were 16.9 mg/kg and above 35 mg/kg, respectively.

Regarding `COc1cc2c(cc1OC)C(c1ccc(Cl)cc1)N(C(=O)NC1CCCCC1)CC2` (centres undefined), the ED50 was 14.2 mg/kg in the assay with Mus musculus [1] and above 35 mg/kg in the assay on Mus musculus [2].

With `CCNC(=O)N1CCc2cc(OC)c(OC)cc2C1c1ccccc1` (centres undefined), the results for the ED50 in the assay with Mus musculus [1] and in the assay on Mus musculus [2] were 11.9 mg/kg and 32.5 mg/kg, respectively.

On to `CCNC(=O)N1CCc2cc(OC)c(OC)cc2C1c1ccc(Br)cc1` (centres undefined), for which the ED50 in the assay with Mus musculus [1] and in the assay on Mus musculus [2] was above 35 mg/kg in each case.

As to `CCCNC(=O)N1CCc2cc(OC)c(OC)cc2C1c1ccccc1` (centres undefined), the ED50 with Mus musculus [1] is 18.1 mg/kg; in the assay with Mus musculus [2] it was above 35 mg/kg.

As to `COc1cc2c(cc1OC)C(c1ccccc1)N(C(=O)NC1CCCCC1)CC2` (centres undefined), the results for the 50% effective dose (ED50) in the assay on Mus musculus [1] and with Mus musculus [2] were 9.38 mg/kg and 26.9 mg/kg, respectively.

Consider `COc1cc2c(cc1OC)C(c1ccc(Br)cc1)N(C(=O)NC1CCCCC1)CC2` (centres undefined), for which the ED50 with Mus musculus [1] was 19.3 mg/kg; in the assay with Mus musculus [2], above 35 mg/kg.

Turning to `CCCCNC(=O)N1CCc2cc(OC)c(OC)cc2C1c1ccc(Cl)cc1` (centres undefined), the ED50 in the assay on Mus musculus [1] was 16.5 mg/kg; in the assay on Mus musculus [2], above 35 mg/kg.

`COc1cc2c(cc1OC)C(c1ccc(F)cc1)N(C(=O)NC1CCCCC1)CC2` (centres undefined): the 50% effective dose (ED50) with Mus musculus [1] and with Mus musculus [2] was above 35 mg/kg each time.

With `COc1cc2c(cc1OC)C(c1ccc(Cl)cc1)N(C(=O)NC1CCCC1)CC2` (centres undefined), the ED50 in the assay on Mus musculus [1] was 12.1 mg/kg; in the assay on Mus musculus [2] it was above 35 mg/kg.

As for `COc1cc2c(cc1OC)C(c1ccc(Cl)cc1)N(C(=O)NC(C)(C)C)CC2` (centres undefined), the figures for the 50% effective dose (ED50) in the assay with Mus musculus [1] and in the assay on Mus musculus [2] were 13.8 mg/kg and 30.6 mg/kg, respectively.

The term ED50 denotes the midpoint of the dose-response relation.
